The source of these data is ChEMBL document CHEMBL1145928, “Guanidino N-substituted and N,N-disubstituted derivatives of the kappa-opioid antagonist GNTI” (J Med Chem, 2003).

The target in assay [1] is T1, Kappa-type opioid receptor (Homo sapiens, UniProt P41145). The assay is described as follows: Binding affinity against cloned human Opioid receptor kappa 1 transfected into chinese hamster ovary cells using [3H]U-69593 as radioligand. It is filed as cell-based. In short, it runs like this:
(§1)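 Competition binding in CHO cells transfected with cloned human opioid receptors, using [3H]DAMGO (μ), [3H]Cl-DPDPE (δ) and [3H]U69,593 (κ) as displaced radioligands. Hill slopes were examined. Data are averages of two experiments, each run in triplicate.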

The target in assay [2] is T2, Opioid receptors; delta & kappa (Homo sapiens) (UniProt P41145+P41143). The assay is described as follows: Ratio of (Ki) delta-opioid receptor to that of (Ki) kappa-opioid receptor. The class given is protein assay. Summed up: (§2)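 Ki ratios μ/κ and δ/κ from competition binding in CHO cells with cloned human receptors, displacing [3H]DAMGO, [3H]Cl-DPDPE or [3H]U69,593. Data are averages of two experiments, each run in triplicate.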

Assay [3] concerns the target T3, Opioid receptors; mu & kappa (Homo sapiens) (UniProt P41145+P35372). The assay is described as follows: Ratio of (Ki) mu-opioid receptor to that of (Ki) kappa-opioid receptor. The class given is protein assay. Summed up: as §2
In assay [4] the target is T4, Mu-type opioid receptor (Homo sapiens, UniProt P35372). Briefly: Binding affinity against cloned human Opioid receptor mu 1 transfected into chinese hamster ovary cells using [3H]DAMGO as radioligand. The class given is cell-based. Summed up: as §1
The target in assay [5] is T1, Kappa-type opioid receptor. The assay is described as follows: Antagonistic activity against cloned human Opioid receptor kappa 1 using U69,593 as ligand in [35S]GTP-gamma-S, assay. The class given is functional.
In assay [6] the target is T5, Delta-type opioid receptor (Homo sapiens, UniProt P41143). The assay is described as follows: Antagonistic activity against cloned human Opioid receptor delta 1 using DPDPE as ligand in [35S]GTP-gamma-S, assay. It is filed as functional.
The target in assay [7] is T4, Mu-type opioid receptor. The assay is described as follows: Antagonistic activity against cloned human Opioid receptor mu 1 using DAMGO as ligand in [35S]GTP-gamma-S, assay. The class given is functional.
Assay [8] concerns the target T2, Opioid receptors; delta & kappa (Homo sapiens). Briefly: Ratio of (Ke) delta-opioid receptor to that of (Ke) kappa-opioid receptor. The class given is protein assay. In short, it runs like this: (§3)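 Selectivity ratios taken from [35S]GTPγS antagonist values in CHO membranes expressing cloned human receptors (μ with DAMGO, δ with Cl-DPDPE, κ with U69,593), as μ/κ and δ/κ. Values are means of five or six experiments.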

The target in assay [9] is T5, Delta-type opioid receptor. The assay is described as follows: Binding affinity against cloned human Opioid receptor delta 1 transfected into chinese hamster ovary cells using [3H]Cl-DPDPE as radioligand. The class given is cell-based. In short, it runs like this:
as §1

Assay [10] deals with T3, Opioid receptors; mu & kappa (Homo sapiens). The assay is described as follows: Ratio of (Ke) mu-opioid receptor to that of (Ke) kappa-opioid receptor. The class given is protein assay. Summed up: as §3

Each structure is given as a SMILES string.

As usually defined, the Ki is the dissociation constant of the complex between target and ligand, obtained from inhibition or displacement.

T4 sequence (P35372 whole entry): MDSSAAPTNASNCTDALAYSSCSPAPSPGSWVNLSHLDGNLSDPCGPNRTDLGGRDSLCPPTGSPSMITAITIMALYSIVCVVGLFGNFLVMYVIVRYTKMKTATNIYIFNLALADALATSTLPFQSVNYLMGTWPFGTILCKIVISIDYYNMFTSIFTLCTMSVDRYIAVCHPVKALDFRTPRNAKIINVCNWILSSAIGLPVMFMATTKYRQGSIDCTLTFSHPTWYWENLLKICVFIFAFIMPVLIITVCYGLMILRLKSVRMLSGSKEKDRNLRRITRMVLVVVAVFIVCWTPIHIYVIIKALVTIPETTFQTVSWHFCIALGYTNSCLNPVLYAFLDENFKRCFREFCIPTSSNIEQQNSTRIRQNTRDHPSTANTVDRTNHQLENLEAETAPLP
T3 sequence (P35372 whole entry, looked up): as the sequence (P35372 whole entry) above
T3 sequence (P41145 whole entry, looked up): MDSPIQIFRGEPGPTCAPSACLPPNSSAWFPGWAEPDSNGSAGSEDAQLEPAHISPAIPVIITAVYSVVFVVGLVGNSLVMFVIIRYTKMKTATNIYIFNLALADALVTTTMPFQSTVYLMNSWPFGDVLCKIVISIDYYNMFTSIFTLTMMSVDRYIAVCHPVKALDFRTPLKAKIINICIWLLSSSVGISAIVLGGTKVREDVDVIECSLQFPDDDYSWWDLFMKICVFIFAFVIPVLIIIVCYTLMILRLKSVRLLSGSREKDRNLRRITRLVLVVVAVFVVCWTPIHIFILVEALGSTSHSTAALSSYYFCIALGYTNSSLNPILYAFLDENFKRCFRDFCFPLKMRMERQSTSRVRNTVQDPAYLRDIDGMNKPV
T1 sequence (P41145 whole entry): as the sequence (P41145 whole entry, looked up) above
T2 sequence (P41143 whole entry, looked up): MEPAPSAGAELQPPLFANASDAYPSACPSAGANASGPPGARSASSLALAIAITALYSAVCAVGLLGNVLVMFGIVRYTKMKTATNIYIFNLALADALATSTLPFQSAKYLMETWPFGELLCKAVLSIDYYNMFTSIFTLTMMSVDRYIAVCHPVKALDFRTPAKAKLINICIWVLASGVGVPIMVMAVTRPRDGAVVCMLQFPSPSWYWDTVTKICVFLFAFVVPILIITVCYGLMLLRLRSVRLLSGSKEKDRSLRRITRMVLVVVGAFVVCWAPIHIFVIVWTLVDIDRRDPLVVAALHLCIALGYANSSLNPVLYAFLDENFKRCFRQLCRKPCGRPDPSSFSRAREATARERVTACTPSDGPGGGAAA
T2 sequence (P41145 whole entry, looked up): as the sequence (P41145 whole entry, looked up) above
T5 sequence (P41143 whole entry): as the sequence (P41143 whole entry, looked up) above

In the case of `N=C(N)NCCc1ccc2[nH]c3c(c2c1)C[C@@]1(O)[C@H]2Cc4ccc(O)c5c4[C@@]1(CCN2CC1CC1)[C@H]3O5`, the values for the Ki (in assay [1]; on Mu-type opioid receptor [4]; in [9]) were 0.49 nM, 5.69 nM and 4.93 nM, respectively. In addition, the Ratio in [2] amounted to 10; in assay [3], 12; in assay [8], 2; in assay [10] it was 3. Also, the Ke was 0.4 nM in [5], 0.88 nM in assay [6] and 1.25 nM at Mu-type opioid receptor [7].

In the case of `N/C(=N\CCc1ccc2[nH]c3c(c2c1)C[C@@]1(O)[C@H]2Cc4ccc(O)c5c4[C@@]1(CCN2CC1CC1)[C@H]3O5)NCc1ccc(Cl)cc1`, the Ki in assay [1] amounted to 2.41 nM; on Mu-type opioid receptor [4], 7.74 nM; in assay [9], 19.2 nM. The Ratio in [2] turned out to be 8; in [3] it was 3; in [8], 6; in [10] it was 11. The figures for the Ke (in assay [5]; in [6]; on Mu-type opioid receptor [7]) were 0.23 nM, 1.48 nM and 2.61 nM, respectively.

As to `CCCN/C(=N\CC1CC1)Nc1ccc2[nH]c3c(c2c1)C[C@@]1(O)[C@H]2Cc4ccc(O)c5c4[C@@]1(CCN2CC1CC1)[C@H]3O5`, the Ki in assay [1] was 2.38 nM; at Mu-type opioid receptor [4], 22.4 nM; in assay [9] it was 15.5 nM. Further, the Ratio in [2] stood at 6.5; in assay [3], 9; in assay [8] it was 79; in assay [10], 41. In addition, the Ke in [5] was 0.08 nM; in assay [6], 6.31 nM; at Mu-type opioid receptor [7] it was 3.26 nM.

For `CCCC/N=C(\NCCCC)NCCc1ccc2[nH]c3c(c2c1)C[C@@]1(O)[C@H]2Cc4ccc(O)c5c4[C@@]1(CCN2CC1CC1)[C@H]3O5`, the values for the inhibitory constant (Ki) (in [1]; on Mu-type opioid receptor [4]; in assay [9]) were 4.8 nM, 7.89 nM and 6.73 nM, respectively. The Ratio is 1.5 in assay [2], 1.5 in assay [3], 3 in [8] and 12 in [10]. Besides, the results for the Ke (in assay [5]; in assay [6]; at Mu-type opioid receptor [7]) were 0.39 nM, 1.05 nM and 4.62 nM, respectively.

Turning to `CCCC/N=C(\NCCCC)Nc1ccc2[nH]c3c(c2c1)C[C@@]1(O)[C@H]2Cc4ccc(O)c5c4[C@@]1(CCN2CC1CC1)[C@H]3O5`, the values for the Ki (in assay [1]; on Mu-type opioid receptor [4]; in [9]) were 6.96 nM, 18.3 nM and 15 nM, respectively. Moreover, the Ratio in assay [2] turned out to be 2; in [3], 3; in assay [8], 12; in [10], 13. The Ke was 0.44 nM in assay [5], 5.24 nM in [6] and 5.66 nM at Mu-type opioid receptor [7].

In the case of `CCC/N=C(\NCCC)Nc1ccc2[nH]c3c(c2c1)C[C@@]1(O)[C@H]2Cc4ccc(O)c5c4[C@@]1(CCN2CC1CC1)[C@H]3O5`, the Ki in assay [1] came to 2.72 nM; at Mu-type opioid receptor [4], 9.83 nM; in assay [9] it was 8.52 nM. In addition, the Ratio in assay [2] came to 3; in assay [3] it was 4; in assay [8], 9; in [10], 18. Moreover, the Ke in assay [5] was 0.26 nM; in assay [6] it was 2.43 nM; on Mu-type opioid receptor [7], 4.59 nM.

As for `N/C(=N\CCc1ccc2[nH]c3c(c2c1)C[C@@]1(O)[C@H]2Cc4ccc(O)c5c4[C@@]1(CCN2CC1CC1)[C@H]3O5)NCc1ccc([N+](=O)[O-])cc1`, the Ki in assay [1] is 2.14 nM; on Mu-type opioid receptor [4], 9.21 nM; in assay [9], 11.7 nM. In addition, the Ratio in assay [2] worked out at 5; in assay [3] it was 4; in [8], 8; in assay [10], 13. Moreover, the Ke in assay [5] stood at 0.17 nM; in assay [6], 1.34 nM; on Mu-type opioid receptor [7] it was 2.2 nM.

Take `N/C(=N/Cc1cccc(O)c1)Nc1ccc2[nH]c3c(c2c1)C[C@@]1(O)[C@H]2Cc4ccc(O)c5c4[C@@]1(CCN2CC1CC1)[C@H]3O5`: the Ki in [1] was determined as 2.74 nM; at Mu-type opioid receptor [4], 14.2 nM; in assay [9] it was 17.6 nM. Also, the Ratio amounted to 6 in assay [2], 5 in [3], 33 in assay [8] and 33 in assay [10]. Besides, the Ke in [5] was 0.13 nM; in assay [6] it was 4.35 nM; on Mu-type opioid receptor [7], 4.28 nM.

With `N/C(=N/Cc1ccc(Cl)cc1)Nc1ccc2[nH]c3c(c2c1)C[C@@]1(O)[C@H]2Cc4ccc(O)c5c4[C@@]1(CCN2CC1CC1)[C@H]3O5`, the inhibition constant Ki in assay [1] came out at 0.66 nM; on Mu-type opioid receptor [4], 29.8 nM; in assay [9], 85 nM. Also, the Ratio in assay [2] worked out at 129; in [3] it was 45; in assay [8], 55; in assay [10], 37. The Ke in [5] was determined as 0.14 nM; in assay [6], 7.67 nM; at Mu-type opioid receptor [7], 5.24 nM.

In the case of `N/C(=N/Cc1ccc([N+](=O)[O-])cc1)Nc1ccc2[nH]c3c(c2c1)C[C@@]1(O)[C@H]2Cc4ccc(O)c5c4[C@@]1(CCN2CC1CC1)[C@H]3O5`, the Ki turned out to be 1.61 nM in assay [1], 26.3 nM on Mu-type opioid receptor [4] and 95.8 nM in [9]. Also, the Ratio in assay [2] amounted to 60; in [3], 16; in assay [8], 93; in assay [10], 21. Further, the Ke in assay [5] was determined as 0.18 nM; in assay [6], 16.7 nM; at Mu-type opioid receptor [7], 3.71 nM.

With `N/C(=N\CCc1ccc2[nH]c3c(c2c1)C[C@@]1(O)[C@H]2Cc4ccc(O)c5c4[C@@]1(CCN2CC1CC1)[C@H]3O5)NCc1ccccc1`, the Ki worked out at 1.42 nM in assay [1], 3.54 nM on Mu-type opioid receptor [4] and 7.24 nM in [9]. Moreover, the Ratio was found to be 5 in assay [2], 2 in assay [3], 10 in assay [8] and 23 in assay [10]. Besides, the results for the Ke (in assay [5]; in assay [6]; on Mu-type opioid receptor [7]) were 0.13 nM, 1.36 nM and 2.94 nM, respectively.

As to `N/C(=N/Cc1ccccc1)Nc1ccc2[nH]c3c(c2c1)C[C@@]1(O)[C@H]2Cc4ccc(O)c5c4[C@@]1(CCN2CC1CC1)[C@H]3O5`, the figures for the Ki (in assay [1]; on Mu-type opioid receptor [4]; in assay [9]) were 0.86 nM, 10.5 nM and 26.8 nM, respectively. The Ratio was 31 in assay [2], 12 in assay [3], 68 in [8] and 24 in [10]. Also, the Ke in [5] was determined as 0.06 nM; in assay [6], 4.09 nM; at Mu-type opioid receptor [7], 1.41 nM.

In the case of `Oc1ccc2c3c1O[C@H]1c4[nH]c5ccc(N/C(=N/CC6CC6)NCc6ccccc6)cc5c4C[C@@]4(O)[C@@H](C2)N(CC2CC2)CC[C@]314`, the inhibition constant (Ki) in assay [1] turned out to be 3.91 nM; on Mu-type opioid receptor [4], 17.7 nM; in [9], 18.1 nM. The Ratio in [2] is 5; in [3] it was 4.5; in assay [8], 19; in assay [10] it was 16. In addition, the Ke in assay [5] was found to be 0.17 nM; in assay [6], 3.28 nM; at Mu-type opioid receptor [7], 2.75 nM.

In the case of `N=C(N)NCc1ccc2[nH]c3c(c2c1)C[C@@]1(O)[C@H]2Cc4ccc(O)c5c4[C@@]1(CCN2CC1CC1)[C@H]3O5`, the inhibition constant (Ki) worked out at 0.18 nM in assay [1], 36.9 nM on Mu-type opioid receptor [4] and 70 nM in assay [9]. Besides, the Ratio in assay [2] is 389; in assay [3], 205; in [8] it was 389; in assay [10], 81. For the same compound, the Ke worked out at 0.04 nM in assay [5], 15.5 nM in [6] and 3.23 nM at Mu-type opioid receptor [7].

`N/C(=N/Cc1ccc(N)cc1)Nc1ccc2[nH]c3c(c2c1)C[C@@]1(O)[C@H]2Cc4ccc(O)c5c4[C@@]1(CCN2CC1CC1)[C@H]3O5`: the inhibition constant Ki stood at 0.63 nM in assay [1], 7.89 nM at Mu-type opioid receptor [4] and 23.9 nM in assay [9]. The Ratio came to 68 in [2], 13 in assay [3], 120 in [8] and 14 in assay [10]. Moreover, the results for the Ke (in [5]; in assay [6]; on Mu-type opioid receptor [7]) were 0.09 nM, 10.8 nM and 1.22 nM, respectively.

For the compound `N/C(=N/Cc1ccc(O)cc1)Nc1ccc2[nH]c3c(c2c1)C[C@@]1(O)[C@H]2Cc4ccc(O)c5c4[C@@]1(CCN2CC1CC1)[C@H]3O5`, the Ki was found to be 3.26 nM in assay [1], 14.7 nM at Mu-type opioid receptor [4] and 41.9 nM in assay [9]. The Ratio in [2] amounted to 13; in assay [3] it was 4.5; in assay [8] it was 183; in assay [10], 127. The results for the Ke (in assay [5]; in assay [6]; at Mu-type opioid receptor [7]) were 0.1 nM, 18.3 nM and 12.7 nM, respectively.

For `N/C(=N\CCc1ccc2[nH]c3c(c2c1)C[C@@]1(O)[C@H]2Cc4ccc(O)c5c4[C@@]1(CCN2CC1CC1)[C@H]3O5)NCc1ccc(N)cc1`, the Ki in assay [1] was 0.95 nM; at Mu-type opioid receptor [4], 7.78 nM; in assay [9] it was 5.05 nM. The Ratio in assay [2] amounted to 5; in assay [3], 8; in assay [8], 4; in [10], 6. Moreover, the results for the Ke (in assay [5]; in assay [6]; at Mu-type opioid receptor [7]) were 0.25 nM, 0.95 nM and 1.57 nM, respectively.
